FGF22 binding: binders of human FGF22 protein, primary screen, FGF22 synaptogenesis inhibitor project, biophysical, thermal shift, single point | Fibroblast growth factor 22 (Homo sapiens), Q9HCT0 | recombinant FGF22 thermal shift, SYPRO orange fluorescence; percent of sucrose octasulfate shift, DMSO zero | activity (Tm shift, normalised), % at 9.99 µM | 340,000 tested, 1.5% active | AID 651658, 2012;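 active = mean Tm shift, scaled 0 neutral to 100 positive control, at about 1.3% or above, every replicate too, limit read from the data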
Target sequence (Q9HCT0 whole entry, looked up): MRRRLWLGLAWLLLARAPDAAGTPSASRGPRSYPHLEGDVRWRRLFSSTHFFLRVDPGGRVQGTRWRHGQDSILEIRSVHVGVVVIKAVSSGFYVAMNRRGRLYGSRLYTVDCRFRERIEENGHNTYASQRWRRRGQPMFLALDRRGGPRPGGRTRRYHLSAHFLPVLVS
FN deposit inh: inhibitors of fibronectin matrix deposition, primary screen, AH1F cells, Alexa488-fibronectin fluorescence, plate reader; AH1F fibroblasts, overnight; 350,000 tested, 0.086% active; inhibition, % at 12.6 µM;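 active = mean inhibition across replicates of 30% or more, regardless of how many single replicates reach that level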
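Schedule: 1 h cell adhesion before compound, then overnight fibronectin incubation; test system: AH1F fibroblast monolayer depositing Alexa488-labelled fibronectin into matrix; quantity: 10000 AH1F cells per well; probe or stimulus: fluorescent fibronectin at 24 nM final; signal: fluorescence, ex 485 nm, em 525 nm; evaluation: percent inhibition as loss of matrix-bound fibronectin fluorescence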
PGC1a acetyl inh: inhibitors of PGC1a acetylation signal, primary screen, cell-based, U2OS, AlphaScreen, inhibitor mode. AlphaScreen anti-acetyl-lysine; with virally co-expressed GCN5 acetyltransferase. inhibition, % at 15.6 µM. 350,000 tested, 0.17% active. AID 651687, 2012;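 active = every replicate shows inhibition of at least 40%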
HIV Env fusion: inhibitors of HIV-1 Env-driven cell-cell fusion, primary screen, HeLa-JRFL effector, CEM21 target cells, luciferase | inhibition, % at 12.3 µM | 360,000 tested, 1.1% active | AID 651610, 2012;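 active = mean replicate inhibition score of at least 50 and every replicate individually at or above 50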
PAX8 reporter: inhibitors of PAX8-driven TPO luciferase reporter, primary screen, RMG-I cells, single concentration; 360,000 tested, 1.2% active; inhibition, % at 12.6 µM; SteadyGlo, 24 h;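 active = mean replicate inhibition at least 60% with every replicate also reaching 60%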;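 also: luciferase light reporting Pax8 driven TPO promoter activity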
EWS-Fli inh: EWS/Fli-driven NR0B1 reporter inhibitors, primary screen, A673 cells, NR0B1 luciferase, luminescence, MLPCN library; viability-normalised; inhibition, % at 12.6 µM; 350,000 tested, 0.67% active; AID 651661, 2012;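 active = mean inhibition of at least 50% after viability correction, with every replicate also passing that limit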;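 also: firefly luciferase signal divided by Alamar Blue viability fluorescence both relative to DMSO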
A number is an active result; . = inactive; ? = inconclusive; / = no result shown; [ ] = another dose, or the depositor's remark. The list is not random: actives were taken first. Their share in the collection is about 3.1%.

SMILES | FGF22 binding | FN deposit inh | PGC1a acetyl inh | HIV Env fusion | PAX8 reporter | EWS-Fli inh
Cc1c(C(=O)NCc2ccccn2)oc2ccc(S(=O)(=O)N3CCC4(CC3)OCCO4)cc12 | 43.0 | . | . | . | . | .
O=C(Nc1ncccn1)c1cc([N+](=O)[O-])cc([N+](=O)[O-])c1 | / | . | / | . | . | /
CCOC(=O)[C@@H]1[C@H]2COc3ccccc3[C@@H]2N2C(=O)N(c3ccc(Cl)cc3)C(=O)[C@]12C | 44 | . | . | / | . | .
C[C@H]1CN([C@@H](C)CO)C(=O)c2cc(NS(C)(=O)=O)ccc2O[C@@H]1CN(C)Cc1ccc(Cl)c(Cl)c1 | . | / | . | 61.7[16.7 µM] | . | .
CO[C@H]1CN(C)C(=O)c2cc(NC(=O)c3ccc(-c4ccccc4)cc3)ccc2OC[C@H](C)NC[C@@H]1C | . | . | . | / | . | 58
O=C(N/N=C/c1ccc(O)c2ncccc12)c1cccc(Br)c1 | . | . | ? | ? | 72 | .
CCCCn1c(N)c(N(CC)C(=O)c2cc(Br)ccc2Cl)c(=O)[nH]c1=O | 44 | . | / | . | . | .
COc1cccc(NC(=O)N(C)C[C@@H]2Oc3cc(C#Cc4ccccc4)ccc3S(=O)(=O)N([C@@H](C)CO)C[C@@H]2C)c1 | 1.4 | . | . | ? | . | .
CO[C@H]1CN(C)C(=O)c2cc(NC(=O)Nc3c(C)noc3C)ccc2OC[C@H](C)N(C)C[C@H]1C | . | . | . | . | . | .
Cc1cccc(COC[C@H](CC(C)C)N2CCN(C(=O)c3ccc(C(C)(C)C)cc3)CCC2=O)c1 | . | / | / | . | . | .
CCCCN(CC)CCCNC(=O)c1cn(CC)c2ccc(S(=O)(=O)N3CCc4ccccc4C3)cc2c1=O | 43 | . | / | . | . | .
O=C(CCN1C(=O)S/C(=C\c2ccccc2)C1=O)N1CCCCC1 | . | . | / | . | . | .
C[C@@H]1CCCCO[C@H](CN(C)C(=O)C2CCCCC2)[C@H](C)CN([C@H](C)CO)C(=O)c2cc(NC(=O)Nc3ccccc3)ccc2O1 | . | / | . | . | . | .
Cc1ccc(-c2nc3c(c(=O)[nH]c(=O)n3CC(C)C)n2CC(C)C)cc1[N+](=O)[O-] | . | . | / | . | . | .
CC(C)NC(=O)Nc1cccc2c1O[C@@H](CN(C)Cc1ccncc1)[C@@H](C)CN([C@H](C)CO)C2=O | . | / | . | / | . | .
Cc1c(N/N=C(\C#N)C(=O)c2ccc(Cl)cc2)c(=O)n(-c2ccccc2)n1C | / | . | / | . | 64.5 | /
C[C@@H]1CCCCO[C@@H](CN(C)S(=O)(=O)c2ccc(F)cc2)[C@@H](C)CN([C@H](C)CO)C(=O)c2cc(NC(=O)Nc3ccc(C(F)(F)F)cc3)ccc2O1 | / | . | . | . | . | .
Cc1ccc(S(=O)(=O)N(C)C[C@H]2Oc3c(NC(=O)c4cnccn4)cccc3C(=O)N([C@@H](C)CO)C[C@@H]2C)cc1 | . | / | . | . | . | .
COc1ccccc1N(Cc1cc(=O)[nH]c2ccccc12)C(=O)c1cccc([N+](=O)[O-])c1 | 43.3 | . | . | . | . | .
COc1ccc(NC(=O)NCc2ccco2)cc1OC | 44 | . | / | . | . | .
CCN(CC)CCn1c2c(c(SCC(=O)Nc3cc(OC)cc(OC)c3)nc1=O)CCC2 | . | . | . | 61 | . | .
Cn1c(CCN2CCN(c3ccccn3)CC2)nc2cc(NC(=O)COc3ccccc3)ccc21 | . | . | . | . | 66 | /
O=Nc1c(-c2ccccc2)cc2ccccn12 | 43 | . | / | . | . | .
Cc1ccc(S(=O)(=O)N(C)C[C@H]2Oc3ccc(NS(C)(=O)=O)cc3CC(=O)N([C@@H](C)CO)C[C@@H]2C)cc1 | . | . | . | . | . | .
CC(C)c1ccccc1NC(=O)Nc1nc(C(N)Cc2ccc(C(F)(F)F)cc2)cs1 (stereo unspecified) | . | . | . | . | . | .
Nc1cccc(-c2nc3ccc(N)cc3s2)c1 | / | / | . | / | / | /
COc1cccc(N2CCN(C(=O)c3ccc(CS(=O)c4ccccc4Cl)o3)CC2)c1 (stereo unspecified) | . | . | . | . | 93 | 51
Oc1c(Cl)cc(CN2CCOCC2)c2cccnc12 | . | / | ? | / | 103 | .
COc1ccc(CN2C(=O)C(C)N(C(=O)c3c(F)cccc3F)c3ccccc32)cc1 (stereo unspecified) | . | . | / | . | . | .
COc1ccc(N2C(=O)CC(Sc3nnc(-c4ccccc4F)n3C)C2=O)cc1 (stereo unspecified) | 43 | . | / | . | . | .

Bioassay records: PubChem BioAssay, Broad Institute
